The values below come from the EternaBench riboswitch data.

The subject of this data set is MS2 coat protein. The data set is described as follows: apparent Kd, MS2 coat protein; higher = weaker binding; RNA-MaP array; FMN 200 µM where present. A digest of the protocol:
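Green signal from SNAP-549-labelled MS2 coat protein was normalised to red-channel RNA signal and to the median Fmax of control clusters. The protein was titrated from 0.7 or 1.5 nM, doubling to 3 µM, without and then with constant ligand, over designs transcribed by stalled E. coli RNA polymerase on Illumina sequencing-chip clusters, in 100 mM Tris-HCl pH 7.5, 80 mM KCl, 4 mM MgCl2, BSA, DTT, yeast tRNA and Tween-20. The apparent Kd is the median of filtered per-cluster binding-curve fits.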

Setting [1] is: designed as: OFF switch for flavin mononucleotide, no ligand.
Where [2] appears, read: ligand present: flavin mononucleotide, designed as: OFF switch for flavin mononucleotide.
Where [3] appears, read: designed as: ON switch for flavin mononucleotide, no ligand.
[4] abbreviates: ligand present: flavin mononucleotide, designed as: ON switch for flavin mononucleotide.

In general, apparent Kd refers to a dissociation constant that holds for the conditions of the assay. Take “AAAUCGGCAGGAUAUACAUGAGGAUCACCCAUGUAAAUUUUUCGUUUAACUUGAAUGUGUAGAAGGGCCAUAAA”: the “apparent Kd” value came to 25.6 nM under setting [1] and 27.1 nM under setting [2].

Consider “GUAGCAUACCGAGGAUAUUCAUACAGGAAACUGACAUGAGGAUCACCCAUGUGGCGAAAGCCUUGGGAGAAGGCGGAAUGCUAC”, for which the “apparent Kd” value runs as follows: under setting [3], 637 nM; under setting [4], 28.4 nM.

Take “CAAGUGUCAGGAUAUACAUGAGGAUCACCCAUGUGUCUUUGUGAUCGUAGGGUGCACCGUAGAAGGGACACUCC”: the “apparent Kd” value runs as follows: under setting [1], 70.4 nM; under setting [2], 127 nM.

Take “AACAUGUGAGGAUAUGUCACAUGGCUCUUCGGAGCAAGAUGACAGAAGGCACAUGAGGAUCACCCAUGUGCAUC”: the “apparent Kd” value under setting [1] was 13.8 nM and the “apparent Kd” value under setting [2] worked out at 22.6 nM.

In the case of “CCGAAUGUCACAGGAUAUGGUCCGGGCACGCGACCAGAAGGGUGAUCUCACAUGAGGAUCACCCAUGUGCAGGCGUAAGGCUGC”, the “apparent Kd” value is 28.4 nM under setting [3] and 193 nM under setting [4].

On to “AGACCGUUCGAGAAGGUGCGAGAGAAAUGUGAGUGAGGAUAUUGAAACAUGAGGAUCACCCAUGUCAUGAGGAUCGCCGAUGUG”, for which the “apparent Kd” value worked out at 39.6 nM under setting [3] and 31.6 nM under setting [4].

For the sequence “ACUUAUGAAGGAUAUACUAGCGACAUGCACUCAACACGCGCACAUGAGGAUCACCCAUGUAGAAGGUCAAACAU”, the “apparent Kd” value runs as follows: under setting [1], 25.8 nM; under setting [2], 23.1 nM.

As to “GGGCUCGGAGGAUAUACAAUGGGCUCGGGAAAUCGGGUCUUACAUGAGGAUCACCCAUGUAGAAGGUCGGGUCU”, the “apparent Kd” value under setting [1] turned out to be 22.2 nM and the “apparent Kd” value under setting [2] amounted to 47.1 nM.

As to “GUUGGGUUUUUUUUUGGACGUUCAACAUGAGGAUCACCCAUGUAGGAUAUCGUUUGUUUUUUUUACGAGAAGGGCGUAUUUUUU”, the “apparent Kd” value under setting [1] worked out at 9.65 nM and the “apparent Kd” value under setting [2] was 8.01 nM.

“GCACAUGGCAUAGGAUAUAGAACUAUACAUUAUAUAGGUAGUGUCACAACACUAGAAGGAUGAAACAUGAGGAUCACCCAUGUA”: the “apparent Kd” value under setting [3] was determined as 14.9 nM and the “apparent Kd” value under setting [4] was found to be 12.2 nM.

Turning to “AGCUGUGGCCGAGGAUAUCUAAUAUCUCAAACCGAAAUAUAAUCGGACAUGAGGAUCACCCAUGUAGAGAAGGCGGUCUCAGCA”, the “apparent Kd” value under setting [1] came out at 31.1 nM and the “apparent Kd” value under setting [2] came out at 85 nM.

Consider “UUCUUACAUGAGGAUCACCCAUGUCAGGAUAUCUCCGCACUGCGCUUGCGCAGUGCAUAGAGAAGGGACAGGCU”, for which the “apparent Kd” value amounted to 55 nM under setting [1] and 50.2 nM under setting [2].

Regarding “GAAUUCGCAUGAGGAUAUGCACUCAUUUCAUGUGCAGAAGGUAUUUCAUUAGACAUGAGGAUCACCCAUGUAUUGGUCAUUAAC”, the “apparent Kd” value by setting is: under setting [3], 19.3 nM; under setting [4], 14.7 nM.

As to “GUGUGAUUAAGAGGAUAUAUACAACAUGAGGAUCACCCAUGUACCCGUGUAGUAGAAGGUUUGUUUUUAUAUAAUAUUAUAAUU”, the “apparent Kd” value reads like this: under setting [3], 29.9 nM; under setting [4], 24.8 nM.

As to “AUUGUAUGGGAAGGAUAUAGAAUAUUAUUUUAACAUGAGGAUCACCCAUGUAACCUUAUGUGUAGCUAGAAGGUCCGUUUAUUA”, the “apparent Kd” value stood at 131 nM under setting [1] and 157 nM under setting [2].

As for “UAUAAGCUAGGAUAUACUAACGAAACUAAUGCAUAUAUAUAACAUGAGGAUCACCCAUGUAGAAGGAGCAGAAU”, the “apparent Kd” value under setting [1] came out at 25.5 nM and the “apparent Kd” value under setting [2] was 23 nM.

For the sequence “AUUAUGACCGAGUAAAGCUUCAAAACAUGAGGAUCACCCAUGUAGGAUAUCAGCACGAUAAGUGCUGAGAAGGACAUCUCGGUC”, the “apparent Kd” value under setting [1] stood at 14.3 nM and the “apparent Kd” value under setting [2] amounted to 15.1 nM.

In the case of “AACUCGUCAGGAUAUGCGCGCAGAUAAUACGCUUCGCAAUUGCAGAAGGGACAUGAGGAUCACCCAUGUAAAUA”, the “apparent Kd” value under setting [1] stood at 29.8 nM and the “apparent Kd” value under setting [2] came out at 32 nM.

With “GUGGUCAGACAUGAGGAUCACCCAUGUGGAAUAAAUAAGGAACAGGAUAUCUAAUAUAGGAUAUAAGAGAAGGGUUGGUUGGUG”, the “apparent Kd” value reads like this: under setting [3], 81.7 nM; under setting [4], 93.6 nM.

“CCAGGCAGUGUGAGGAUAUCGUGGUCCUUGGAUCACGAGAAGGCACAUGAGGAUCACCCAUGUGAAUAGCUUGG”: the “apparent Kd” value is, setting by setting: under setting [1], 22.2 nM; under setting [2], 87.3 nM.

Consider “AUCAGCUCGUCAGGAUAUACGUCACUGCGUCAGCAGUGUAAUAAAAUAACAUGAGGAUCACCCAUGUAGAAGGGACGAGCUGAU”, for which the “apparent Kd” value under setting [1] was determined as 6.36 nM and the “apparent Kd” value under setting [2] turned out to be 6.75 nM.

Consider “UUAUUAUAUGUAGGAUAUGCAUAUUAUUAUUAUGCAGAAGGACAUGAGGAUCACCCAUGUAUGUUAUUAUUAUAUAUUAUAUAU”, for which the “apparent Kd” value under setting [1] worked out at 26.1 nM and the “apparent Kd” value under setting [2] is 34.7 nM.

As for “UCUGCAUAGUCAGGAUAUGCAAAGUAAUGUAUGGAAACAUACAUUACAACAUGAGGAUCACCCAUGUAGAAGGGACUGUGCAGA”, the “apparent Kd” value is 14 nM under setting [1] and 13 nM under setting [2].

On to “UGUUUGUGAGGAUAUCCAAUAUAUGACAUGAGGAUCACCCAUGUUUCCACUCGUACCUCCGGAGAAGGCACUGCGU”, for which the “apparent Kd” value runs as follows: under setting [1], 29.1 nM; under setting [2], 26 nM.

With “GUUGUGUCAGGAUAUACGUUUGUUUUUUUUUUUGUUGUUUAGUAGAAGGGACAUGAGGAUCACCCAUGUUUGUU”, the “apparent Kd” value by setting is: under setting [1], 25.7 nM; under setting [2], 28.2 nM.

Turning to “CCGACAUGAGGAUAUCCAUCUGGAUCAGACUAGAUCCUGAUGGAGAAGGCACAUGAGGAUCACCCAUGUUACGG”, the “apparent Kd” value was 373 nM under setting [1] and 89.1 nM under setting [2].

For “UCGUUUUUUGAGGAUAUGCGACGUUCCUUCGUCGUAGAAGGCGAUACAUGAGGAUCACCCAUGUUUAUGGGCAU”, the “apparent Kd” value is 108 nM under setting [1] and 138 nM under setting [2].

Regarding “CCGGCUGCUGUGAGGAUAUGCCUGUGGGUGCGUGGGUAGAAGGCACAUGAGGAUCACCCAUGUCCUGCGGCUCC”, the “apparent Kd” value under setting [1] came to 877 nM and the “apparent Kd” value under setting [2] worked out at 311 nM.

Take “GUGAAGGUAGGAUAUACGAUAAUAUAGGGUAGAUAUAUAACACAUGAGGAUCACCCAUGUAGAAGGACCAAGUG”: the “apparent Kd” value under setting [1] was 46.3 nM and the “apparent Kd” value under setting [2] turned out to be 110 nM.

In the case of “UUCAUUAACAUGAGGAUCACCCAUGUUGGCCAGUCUCACACCAGAAGGCACGUUGAGCACAGCAGUGAGGAUAUGGGUGACAUA”, the “apparent Kd” value runs as follows: under setting [3], 236 nM; under setting [4], 223 nM.

Regarding “GGAAAACAUGAGGAUCACCCAUGUGAGGAUAUCGAUGUCCAAUUUAAAGUGCGGGACUCGAGAAGGCACUUGGA”, the “apparent Kd” value under setting [1] turned out to be 43 nM and the “apparent Kd” value under setting [2] came to 30.1 nM.

Take “GGGUACAUCGGAGGAUAUCAUGCAAAUACAUGAGGAUCACCCAUGUCGAUGGAGACAUCGGAGAUUGAGAAGGCCGAUGUACCG”: the “apparent Kd” value runs as follows: under setting [3], 21.9 nM; under setting [4], 5.5 nM.

As to “AAUAAACAUGAGGAUCACCCAUGUAAUAUAAAUGGAGGAUAUGCAAUUAUUAAUUAUUAAGUAGAAGGUCGAAUAA”, the “apparent Kd” value was 73.9 nM under setting [3] and 73.6 nM under setting [4].

For “GUCAGCUCGUGAGGAUAUACAACACUGCAUCGGCAGUGUAUUAAGAUCACAUGAGGAUCACCCAUGUAGAAGGCACGAGCUGAU”, the “apparent Kd” value under setting [1] is 13 nM and the “apparent Kd” value under setting [2] is 246 nM.

Turning to “AAUAUGUUGCAGAAGGUUAUAUUUUUUUAGUACCUCAUGACAUGAGGAUCACCCAUGUUUUUGUUGAAGGAUAUGCAAUAUAUU”, the “apparent Kd” value runs as follows: under setting [1], 17.1 nM; under setting [2], 14.3 nM.

For the sequence “CGAUAUGAUAGAGGAUAUGUAAUACAUGAGGAUCACCCAUGUUACAUGGGAAUUAUAAAUAAUUAACAGAAGGCUAUUCUAUCG”, the “apparent Kd” value runs as follows: under setting [1], 63.8 nM; under setting [2], 177 nM.

Take “GGAGCACACAUUCACAUGAGGAUCACCCAUGUCAAAAGACAUGAGGAUAUGGAUCCGAAAAGGAUCCAGAAGGCAUGGUGCUCC”: the “apparent Kd” value by setting is: under setting [3], 483 nM; under setting [4], 25.5 nM.

Regarding “ACAUGAUAUGUAGGAUAUCACAACUUGUGUUAUAAAAUUGUAAUUUAGGAUUGAGAAGGACAUUUACAUGAGGAUCACCCAUGU”, the “apparent Kd” value reads like this: under setting [1], 17.6 nM; under setting [2], 13.3 nM.

Turning to “GUUAGACAUGAGGAUCACCCAUGUGAGGAUAUGAUGCGAUCGUGCUGACAUGAUCGCAUCAGAAGGCACAUAUG”, the “apparent Kd” value under setting [1] worked out at 133 nM and the “apparent Kd” value under setting [2] was 190 nM.

Consider “AAUUGGAUCCAGAAGGCAUGGACGACCCGUCAAAUUAACAUGAGGAUCACCCAUGUCAAAAGACAUGAGGAUAUGGAUCCUAAA”, for which the “apparent Kd” value runs as follows: under setting [3], 869 nM; under setting [4], 28.4 nM.

Turning to “UUUUGACAUGAGGAUCACCCAUGUCAGGAUAUAGUAGGACAAAUAAAUAAAAGUUCUACUAGAAGGGAUAUGGA”, the “apparent Kd” value runs as follows: under setting [1], 23.2 nM; under setting [2], 37.5 nM.

In the case of “UUUUUACAUGAGGAUCACCCAUGUCAGGAUAUGUUUAUAUUUUAUUAUUUUAUUUUUUACAGAAGGGACUAUUA”, the “apparent Kd” value is 136 nM under setting [1] and 66.6 nM under setting [2].

Consider “AUCAGCUCGUCAGGAUAUACGUCACUGCGUCACCAGUGUGGUAAGAUCACAUGAGGAUCACCCAUGUAGAAGGGACGAGCUGAU”, for which the “apparent Kd” value reads like this: under setting [1], 15.4 nM; under setting [2], 287 nM.

As for “GGGCUGUCAGGAUAUGGGCUCGGGCUCGAAAGGGCUCGGGCUCAGAAGGGACAUGAGGAUCACCCAUGUGGCUC”, the “apparent Kd” value is 43.8 nM under setting [1] and 58 nM under setting [2].

“ACAUUCACUCGACUGGUUCUUAACAUGAGGAUCACCCAUGUAGAGGAUAUAGGAAUUCUGGGUUCCUAGAAGGCUACGUGAGUG”: the “apparent Kd” value runs as follows: under setting [1], 15.9 nM; under setting [2], 76.7 nM.

In the case of “CCUGAGUCAGGAUAUUGUACCGGCCUGAAGCCAAGCCGACCCAAGAAGGGACAUGAGGAUCACCCAUGUGAAAA”, the “apparent Kd” value is, setting by setting: under setting [1], 21.3 nM; under setting [2], 22.9 nM.

On to “CGUGCGUAUGUGAGGAUAUGCUGGUCCUUGGAUCGGCAGAAGGCACAUGAGGAUCACCCAUGUGGUGUCGUACG”, for which the “apparent Kd” value worked out at 351 nM under setting [1] and 22.9 nM under setting [2].

Regarding “GGAUGACAUAGUCAUCUUUAACGAACAUGAGGAUCACCCAUGUAGGAUAUGCUACUCAACGAGUAGCAGAAGGACAUGUGUCUU”, the “apparent Kd” value by setting is: under setting [1], 25.9 nM; under setting [2], 127 nM.
